# S100A4 inh HTS: blocks human S100A4 binding to myosin IIA peptide; S100A4/TAMRA-MyoIIA peptide fluorescence polarization; inhibition, % at 10.7 µM; 0.14% of 360,000 active;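 active = mean inhibition of at least 70% across replicates, with every replicate also reaching that level; inconclusive = mean inhibition reaches 70% but some replicates fall short; inactive = mean inhibition below 70%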
# Target sequence (P26447 whole entry, looked up): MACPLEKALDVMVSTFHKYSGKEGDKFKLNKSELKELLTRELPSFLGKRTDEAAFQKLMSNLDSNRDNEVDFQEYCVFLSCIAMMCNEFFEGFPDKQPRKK
#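 incubation = readout 5 min after mixing, signal stable up to 60 min | system = S100A4 monomer protein | buffer or medium = HEPES pH 7.2 with CaCl2, KCl, NaCl, DTT, Triton | benchmarks = neutral control DMSO, positive control TFP | also added = fluorescent myosin IIA peptide, 5 nM | compound dosing = one concentration per compound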
# ERAP1 inh: ERAP1 (human) enzyme inhibition; inhibition, % at 10.7 µM; recombinant ERAP1, Leu-AMC fluorescence, 60 min; Q9NZ08; 0.15% of 340,000 active;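 active = mean replicate inhibition of at least 30%, or all replicates individually reaching that 30% level; inactive = mean below 30% and not every replicate reaching it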;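 note: 0% = neutral control wells and 100% = L-leucinethiol positive control wells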
# PGC1a acetyl inh: modulators of PGC1a acetylation; U2OS PGC1a acetylation, AlphaScreen anti-acetyl-lysine; with virally co-expressed GCN5 acetyltransferase; inhibition, % at 15.6 µM; 0.17% of 350,000 active; AID 651687;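 active = every replicate shows inhibition of at least 40%; inconclusive = mean inhibition at least 40% but some replicate below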;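 note: 0% = neutral control wells and 100% = positive control wells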
# Ecoli rRNA inh: inhibitors of bacterial rRNA selective over humanized ribosomes; E. coli WT GFP vs humanized-ribosome RFP mutants, fluorescence, 24 h; hits give low values; DMSO median 0, no signal -100; 1.6% of 350,000 active; GFP signal change (wild-type ribosome), % (concentration not given with the values); AID 720706;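 active = significant combined selectivity score with lowered wild-type GFP, culture density cut under 30%, mutant RFP and density less affected; inactive = any of these conditions unmet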
# Casp6 inh: inhibitors of human caspase-6. purified caspase-6, Z-VEID-R110 cleavage fluorescence. inhibition, % at 12.5 µM. 0.53% of 350,000 active;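 active = mean inhibition across replicates at least about 35%, with every replicate also reaching that limit, limit read from the data; inconclusive = only one of the two criteria met; inactive = neither criterion met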;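 note: 0% = median of neutral control wells and 100% = no fluorescence left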
# Target sequence (P55212 24-179 limits assumed): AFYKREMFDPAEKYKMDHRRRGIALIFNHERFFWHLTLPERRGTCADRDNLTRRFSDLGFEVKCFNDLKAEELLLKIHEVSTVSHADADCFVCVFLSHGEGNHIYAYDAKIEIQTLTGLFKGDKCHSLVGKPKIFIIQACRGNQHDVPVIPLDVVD
# Target sequence (P55212 194-293 limits assumed): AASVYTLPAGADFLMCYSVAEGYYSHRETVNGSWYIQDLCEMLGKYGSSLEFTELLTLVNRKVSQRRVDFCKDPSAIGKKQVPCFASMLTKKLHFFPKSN
# ARNT-TACC3 inh: ARNT/TACC3 interaction disruption; Q9Y6A5; AlphaScreen His-ARNT PAS-B/GST-TACC3 binding, luminescence; TACC3 fragment carries E629A point mutation; inhibition, % at 9.99 µM; 0.66% of 390,000 active;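 active = mean inhibition of replicates at least 50% and at least half of replicates each reaching 50%; inconclusive = half or more replicates reach 50% but mean below 50%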;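 note: 0% = complete ARNT plus TACC3 wells and 100% = ARNT alone without TACC3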
# AID977621: growth inhibition of wild-type GFP E. coli, dose response, H69 mutant RFP, cherry-pick | shares compounds with Ecoli rRNA inh | E. coli wild-type GFP strain growth, fluorescence, 24 h | activity change, negative = inhibition at 50 µM | 1,900 tested, under 10 active | AID 977621;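 active = Wild-type ribosome reporter drop at least double the humanized mutant ribosome reporter drop, growth loss under a set limit; inconclusive = no clear call, values can overlap the other calls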;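 note: wild-type GFP and H69 mutant RFP strains grown together 50/50 in each well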
# AID977628: growth of wild-type and h24-humanized E. coli strains – h24 mutant RFP vs wild-type GFP, cherry-pick, dose response. E. coli WT GFP strain growth, fluorescence, 24 h. 1,900 tested, under 10 active. activity change, negative = inhibition at 50 µM. shares compounds with Ecoli rRNA inh;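 active = compound lowering the normal-ribosome reporter at least twice as much as the humanized-ribosome reporter, growth loss under a set limit; inconclusive = no clear call, values can overlap the other calls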;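 note: wild-type GFP and h24 humanized RFP strains co-cultured 1 to 1 per well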
# * hit, by the source's call; ? = inconclusive; . = no result shown; ! = repeats disagree. Sampled rows, rich in hits. Any-hit rate of the full collection: about 2.4%.
SMILES,S100A4 inh HTS,ERAP1 inh,PGC1a acetyl inh,Ecoli rRNA inh,Casp6 inh,ARNT-TACC3 inh,AID977621,AID977628
COc1cc(-c2ccc(N3C(c4ccsc4)=Cc4ccc(F)cc4C3c3c[nH]c4ccc(C#N)cc34)cc2)cc(OC)c1OC (stereo not drawn),3.8,-2.4,.,-25.4*,0.1,.,-5.62,-2.06
C[C@@H]1CN([C@@H](C)CO)C(=O)Cc2cc(NC(=O)CCN3CCOCC3)ccc2O[C@H]1CN(C)C(=O)Nc1ccc2c(c1)OCO2,2.3,-1.3,2.6,-0.2,-0.1,29.6,.,.
Cn1c(CCN2CCOCC2)nc2cc(NC(=O)c3cccs3)ccc21,-1.5,2.2,-9.3,-18.1*,-0.7,-6.2,-9.78,?
C/C(=N\NC(=O)c1ccc(Cl)c(Cl)c1)c1ccccn1,-2.4,-6.0,.,5.2,-2.2,.,.,.
CO[C@@H]1CN(C)C(=O)c2ccc(NC(=O)CC(F)(F)F)cc2OC[C@@H](C)N(C(=O)c2ccccc2F)C[C@@H]1C,-32.4,1.5,-3.2,0.7,-2.9,.,.,.
O=C(Nc1ccc(C(=O)Nc2ccccc2Cl)cc1)c1cccnc1,-1.5,3.1,.,-19.9*,2.1,1.6,-1.82,-11.4
O=C(NC1CCCCC1c1ccccc1)c1ccccc1 (stereo not drawn),-5.7,-1.4,.,-10.1,0.3,4.5,.,.
COc1ccc(C2CC(c3cccs3)=Nc3ccccc3S2)cc1 (stereo not drawn),-3.4,1.6,17.5,-25.6*,-1.8,12.8,-1.17,?
CC(C)c1ccc(-c2nc3ccccc3s2)cc1,-4.4,4.5,.,-16.0*,0.9,-10.7,-3.12,-4.91
COc1ccc2c3c([nH]c2c1)[C@@H](CO)N(S(=O)(=O)c1cn(C)cn1)CC31CN(CC2CCOCC2)C1,.,.,-5.7,3.3,.,.,.,.
CCCNC(=O)[C@H]1[C@H](CO)[C@H]2Cn3c(ccc(C4=CCCC4)c3=O)[C@@H]1N2CCC(F)(F)F,0.1,-1.1,.,0.0,0.8,-1.6,.,.
O=S(=O)(c1ccc(F)cc1)N1C[C@@H]2N[C@H](C1)C2c1ccc(/C=C/c2ccccc2)cc1 (stereo partly drawn),.,.,-1.8,-27.7*!,.,.,-1.33,.
COc1cccc(C(=O)C2CCCN(C/C=C/c3ccccc3OC)C2)c1 (stereo not drawn),5.1,-0.9,-9.8,-29.0*,3.1,11.4,?,?
COC(=O)c1ccc(CSc2nc3ccccc3s2)o1,3.9,0.0,4.2,-32.7*,-0.2,-1.9,11.1,-2.88
O=C1c2cccc(OCC(=O)N3CCCc4ccccc43)c2CCN1Cc1cccnc1,-12.7,3.2,6.0,-26.4*,3.5,0.1,-12,.
CC(C)N1CCc2c(sc(NC(=O)Cc3ccccc3)c2C(N)=O)C1,-2.5,5.9,32.1,8.9,0.1,2.0,.,.
C[C@@H]1CN([C@H](C)CO)C(=O)c2cccc(NS(=O)(=O)c3ccc(Cl)cc3)c2O[C@H]1CN(C)C,1.9,-1.7,3.4,-2.8,1.5,-0.7,.,.
CCNC(=O)[C@@H]1[C@@H](CO)[C@@H]2Cn3c(ccc(-c4ccccc4F)c3=O)[C@H]1N2S(C)(=O)=O,4.2,3.0,3.4,0.5,1.2,.,.,.
COc1ccccc1CNC(=O)CSc1ccc(C)cc1,-3.2,-1.1,.,-16.2*,1.8,-4.3,-6.36,.
COc1ccc(NC(=O)N[C@H]2CC[C@H](CCNS(=O)(=O)c3ccccc3F)O[C@H]2CO)cc1,-5.5,-0.2,-10.5,-3.2,1.2,-8.0,.,.
CCOc1ccc(OCC(=O)NCCc2nc3ccccc3[nH]2)cc1,.,.,4.6,.,.,2.5,.,.
COc1ccc2c3c(n(C)c2c1)[C@H](CO)NCC31CCN(C(=O)c2cccc(F)c2)CC1,7.9,-4.6,1.4,-0.9,.,.,.,.
C[C@H](CO)N1C[C@H](C)[C@@H](CN(C)Cc2ccncc2)OCc2ccccc2-c2c(n(C)c3ccccc23)C1=O,3.2,-1.9,0.6,-21.9*,1.1,-5.1,3.48,.
Cc1cc(CNC(=O)c2cc(-c3ccccc3)nc3ccccc23)nn1C,-21.8,3.8,-2.5,-23.9*,0.8,1.8,-7.07,-14.4
O=C(N[C@@H]1CC[C@@H](CC(=O)N2CCOCC2)O[C@@H]1CO)c1ccccn1,-3.5,1.5,-2.7,-0.5,3.1,0.2,.,.
SMILES,S100A4 inh HTS,ERAP1 inh,PGC1a acetyl inh,Ecoli rRNA inh,Casp6 inh,ARNT-TACC3 inh,AID977621,AID977628
O=S(=O)(NCc1cc(-c2ccccc2)no1)c1ccccc1Cl,0.2,-4.9,-15.6,-20.8*,3.3,-7.8,-1.56,1.01
COCC(=O)Nc1ccc2c(c1)C(=O)N(C)[C@@H]1CC[C@H](CC(=O)NCC(F)(F)F)O[C@H]1CO2,10.9,0.9,0.3,0.9,0.0,-0.6,.,.
CO[C@H]1CN(C)C(=O)c2cc(NC(=O)C3CC3)ccc2OC[C@@H](C)NC[C@@H]1C,-6.6,-3.2,-18.2,0.0,5.1,-1.6,.,.
O=C1CCCN1CCCNc1ncnc2c1[nH]c1ccc(Cl)cc12,0.9,-5.2,.,-22.9*,0.7,-4.5,-22.3,.
CC1(C)CC(=O)c2cnc(N3CCc4ccccc43)nc2C1,-6.8,20.5,-9.2,-34.2*,0.6,-18.5,-2.73,.
CC(C)Cc1nnc(NC(=O)c2ccc3c(=O)n4c(nc3c2)CCC4)s1,-4.6,2.1,.,-21.1*,-1.4,8.6,-10.6,-9.88
CN(C)CCCN(C(=O)CCSc1ccccc1)c1nc2cc3c(cc2s1)OCO3,0.0,-0.1,-2.7,-31.1*,-9.8,2.7,-5.15,-3.77
CC(C)CC#Cc1ccc2c(c1)O[C@H](CN(C)CC1CCOCC1)[C@H](C)CN([C@@H](C)CO)S2(=O)=O,-2.7,1.0,4.9,-5.4,-2.2,1.8,.,.
CC(C)[C@@H](C)NC(=O)N(C)C[C@@H]1OCc2ccccc2-c2c(n(C)c3ccccc23)C(=O)N([C@H](C)CO)C[C@@H]1C,-4.2,1.9,-2.1,-1.4,-4.2,1.2,.,.
CCCCC1CCC(C(=O)Nc2ccccc2N2CCOCC2)CC1 (stereo not drawn),-3.8,-3.0,1.3,-0.2,-1.0,-3.3,.,.
O=C(CCNC(=O)c1ccc([N+](=O)[O-])cc1)Nc1ccc(Cl)c(S(=O)(=O)N2CCOCC2)c1,-6.0,4.9,-2.0,-9.6,0.8,.,.,.
O=S(=O)(N[C@H]1CC[C@@H](CCn2cc(C3CC3)nn2)O[C@@H]1CO)c1ccc(F)cc1,3.9,0.4,-0.1,4.6,-0.1,0.1,.,.
CCc1nnc(NS(=O)(=O)c2ccc(NC(=O)c3cccc(Cl)c3)cc2)s1,-5.7,0.6,.,-17.2*,0.7,-4.0,?,?
